Results on ten compounds are retold here after ChEMBL document CHEMBL4265929, “4-Hydroxy-1,2,3-triazole moiety as bioisostere of the carboxylic acid function: a novel scaffold to probe the orthosteric γ-aminobutyric acid receptor binding site” (Eur J Med Chem, 2018).

Series [1] in a line: Displacement of [3H]muscimol from GABAA receptor in Sprague-Dawley rat brain synaptic membranes after 60 mins by Topcount scintillation counting method. The essentials:
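Synaptic membranes from male SPRD rat cortex and central hemispheres, washed four times (50 mM Tris-HCl pH 7.4, 48,000g, 4 °C). Membranes (70–80 µg protein) incubated with [3H]muscimol (5 nM final) and graded compound concentrations, 60 min, 0 °C. GF/C filtration, scintillation counting. Non-specific binding with 1.0 mM GABA. Triplicates, ≥3 experiments. IC50 converted to Ki (modified Cheng–Prusoff); mean pKi ± SEM.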
In general terms: In a radioligand displacement assay an active substance lowers the binding of a labelled ligand.

Series [2] is described as follows: Ionization constant, pKa of the compound in KCl at pH 1.8 by potentiometric titration method. It counts as physicochemical. The essentials: (§1)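 Potentiometric titration of about 1 mM aqueous compound, ionic strength 0.15 M KCl. Solution acidified to pH 1.8 with 0.5 N HCl, then titrated with standardized 0.5 N KOH to pH 12.2 at 25 °C under argon. pKa taken as mean of four titrations.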

Series [3] is described as follows: Ionization constant, pKa of the compound in methanol by diode array detection method. It counts as physicochemical.
Series [4] can be described thus: Ionization constant, pKa of the compound. It counts as physicochemical. The essentials: as §1

In general, Ki refers to the equilibrium dissociation constant of an inhibitor or competing ligand from its target. Low values mean higher affinity, high ones lower affinity. The pKi is the Ki on a negative log10 scale, so that one unit is a factor of ten. For orientation: pKa means the negative logarithm of the acid dissociation constant.

Bounds are passed on as bounds.

In the case of `Oc1cn(C2CCNCC2)nn1`, in series [1], the Ki is 55 µM and the pKi stood at 4.26. The compound also registered a pKa in series [2] of 6.51.

As to `Oc1cc(C2CCNCC2)[nH]n1`, the inhibition constant Ki in series [1] was above 100 µM. Further, the pKa in series [3] worked out at 6.7.

In series [1], `Oc1nn(C2CCNCC2)nc1Cc1ccc2ccccc2c1` registered a Ki of 3.3 µM and a negative-log Ki (pKi) of 5.49.

The compound `Oc1nn(C2CCNCC2)nc1CCC(c1ccccc1)c1ccccc1` gave a Ki in series [1] above 100 µM.

In series [1], `Oc1nnn(C2CCNCC2)c1Cc1ccc2ccccc2c1` gave a Ki of 2.4 µM and a pKi of 5.62.

For `NCCc1nsnc1O`, in series [1], the affinity, expressed as Ki, was 75 µM and the pKi came to 4.13. In addition, the pKa in series [2] amounted to 4.54.

As for `On1cc(C2CCNCC2)cn1`, in series [1], the affinity, expressed as Ki, was 10 µM. Besides, the pKa in series [4] is 5.4.

In the case of `Cn1nc(O)c(CCN)n1`, the inhibition constant (Ki) in series [1] is above 100 µM. Moreover, in series [2], the pKa was found to be 5.92.

For `Oc1cnn(C2CCNCC2)n1`, the Ki in series [1] is above 100 µM. In series [2], this compound came in with a pKa of 6.36.

As for `Oc1nnn(C2CCNCC2)c1CCC(c1ccccc1)c1ccccc1`, in series [1], affinity was put at a Ki of 1.6 µM and the negative logarithm of the Ki (pKi) turned out to be 5.8.
